Measured values published in ChEMBL document CHEMBL1123434, “Thiazole-4-carboxamide adenine dinucleotide (TAD). Analogues stable to phosphodiesterase hydrolysis” (J Med Chem, 1986).

Tests used:
[1] = species on record: Mus musculus; assay: Compound was tested for its degradation by TAD-phosphodiesterase; assay type: functional
Procedure, shortened: (§1)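 Dinucleotide incubated as substrate at 7.5 mM in 0.03 M Tris-MgCl2, pH 7.6, for 30 min with enzyme: line 1, partially purified TAD-phosphodiesterase from colon-38 carcinoma cells; line 2, snake venom phosphodiesterase. Degradation quantified by HPLC as AMP or TRMP formed, or parent dinucleotide lost, depending on substrate. Expressed relative to TAD hydrolysis set at 100%.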

[2] = test system: snake; assay: Compound was tested for its degradation by venom phosphodiesterase; assay type: functional; procedure, shortened: as §1
[3] = test system: P388; assay: The cytotoxic concentration against P388 leukemia cell; assay type: functional; conditions: Mus musculus, read-out: ID50 (the source's name)
[4] = test system: P388; assay: The influence (5 uM) on Guanine nucleotide pools of Natural P388 sensitive cell lines measured as conc. of GTP; assay type: functional, Mus musculus
Procedure, shortened: (§2)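 Log-phase P388/S (parental) or P388/R cells (TR-resistant, selected to grow in 1 mM TR) exposed 18 h to the stated concentration. Cells then washed in cold saline, extracted with cold 10% TCA and neutralized with tri-n-octylamine/freon. GMP, GDP and GTP quantified by SAX HPLC: 0.03 M ammonium phosphate pH 3.5, then gradient to 0.6 M, pH 3.8. Values as nmol/10^6 cells.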

[5] = test system: P388; assay: The influence (5000 uM) on Guanine nucleotide pools of Natural P388 resistant cell lines measured as conc. of GMP; assay type: functional, Mus musculus; procedure, shortened: as §2
[6] = test system: P388; assay: The influence (2.5 uM) on Guanine nucleotide pools of Natural P388 resistant cell lines measured as conc. of GTP; assay type: functional, Mus musculus; procedure, shortened: as §2
[7] = test system: P388; assay: The influence (5000 uM) on Guanine nucleotide pools of Natural P388 resistant cell lines measured as conc. of GDP; assay type: functional, Mus musculus; procedure, shortened: as §2
[8] = test system: P388; assay: The influence (2.5 uM) on Guanine nucleotide pools of Natural P388 resistant cell lines measured as conc. of GDP; assay type: functional, Mus musculus; procedure, shortened: as §2
[9] = test system: P388; assay: The influence (2.5 uM) on Guanine nucleotide pools of Natural P388 sensitive cell lines measured as conc. of GTP; assay type: functional, Mus musculus; procedure, shortened: as §2
[10] = test system: P388; assay: The influence (5000 uM) on Guanine nucleotide pools of Natural P388 resistant cell lines measured as conc. of GTP; assay type: functional, Mus musculus; procedure, shortened: as §2
[11] = test system: P388; assay: The influence (5 uM) on Guanine nucleotide pools of Natural P388 sensitive cell lines measured as conc. of GMP; assay type: functional, Mus musculus; procedure, shortened: as §2
[12] = test system: P388; assay: The influence (2.5 uM) on Guanine nucleotide pools of Natural P388 resistant cell lines measured as conc. of GMP; assay type: functional, Mus musculus; procedure, shortened: as §2
[13] = test system: P388; assay: The influence (2.5 uM) on Guanine nucleotide pools of Natural P388 sensitive cell lines measured as conc. of GDP; assay type: functional, Mus musculus; procedure, shortened: as §2
[14] = test system: P388; assay: The influence (2.5 uM) on Guanine nucleotide pools of Natural P388 sensitive cell lines measured as conc. of GMP; assay type: functional, Mus musculus; procedure, shortened: as §2
[15] = test system: P388; assay: The influence (5 uM) on Guanine nucleotide pools of Natural P388 sensitive cell lines measured as conc. of GDP; assay type: functional, Mus musculus; procedure, shortened: as §2
[16] = molecular target: Inosine-5'-monophosphate dehydrogenase 2 (Mus musculus, UniProt P24547); assay: Compound was tested for inhibitory activity against Inosine-5'-monophosphate dehydrogenase, the type of inhibition in not competitive
Procedure, shortened: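 Partially purified IMP dehydrogenase; kinetics run at 3 inhibitor concentrations against 6 levels of substrate NAD or IMP (0.25, 0.5, 1, 2, 4 and 6 × Km). Inhibition type judged from these kinetics.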

[17] = test system: P388; assay: The influence (50 uM) on Guanine nucleotide pools of Natural P388 resistant cell lines measured as conc. of GDP; assay type: functional, Mus musculus; procedure, shortened: as §2
[18] = test system: P388; assay: The influence (100 uM) on Guanine nucleotide pools of Natural P388 resistant cell lines measured as conc. of GDP; assay type: functional, Mus musculus; procedure, shortened: as §2
[19] = test system: P388; assay: The influence (100 uM) on Guanine nucleotide pools of Natural P388 resistant cell lines measured as conc. of GMP; assay type: functional, Mus musculus; procedure, shortened: as §2
[20] = test system: P388; assay: The influence (100 uM) on Guanine nucleotide pools of Natural P388 sensitive cell lines measured as conc. of GTP; assay type: functional, Mus musculus; procedure, shortened: as §2
[21] = test system: P388; assay: The influence (100 uM) on Guanine nucleotide pools of Natural P388 sensitive cell lines measured as conc. of GDP; assay type: functional, Mus musculus; procedure, shortened: as §2
[22] = test system: P388; assay: The influence (50 uM) on Guanine nucleotide pools of Natural P388 resistant cell lines measured as conc. of GTP; assay type: functional, Mus musculus; procedure, shortened: as §2
[23] = test system: P388; assay: The influence (50 uM) on Guanine nucleotide pools of Natural P388 sensitive cell lines measured as conc. of GTP; assay type: functional, Mus musculus; procedure, shortened: as §2
[24] = test system: P388; assay: The influence (50 uM) on Guanine nucleotide pools of Natural P388 sensitive cell lines measured as conc. of GMP; assay type: functional, Mus musculus; procedure, shortened: as §2
[25] = test system: P388; assay: The influence (100 uM) on Guanine nucleotide pools of Natural P388 sensitive cell lines measured as conc. of GMP; assay type: functional, Mus musculus; procedure, shortened: as §2
[26] = test system: P388; assay: The influence (50 uM) on Guanine nucleotide pools of Natural P388 resistant cell lines measured as conc. of GMP; assay type: functional, Mus musculus; procedure, shortened: as §2
[27] = test system: P388; assay: The influence (50 uM) on Guanine nucleotide pools of Natural P388 sensitive cell lines measured as conc. of GDP; assay type: functional, Mus musculus; procedure, shortened: as §2
[28] = test system: P388; assay: The influence (100 uM) on Guanine nucleotide pools of Natural P388 resistant cell lines measured as conc. of GTP; assay type: functional, Mus musculus; procedure, shortened: as §2

Inosine-5'-monophosphate dehydrogenase 2, sequence (P24547 whole entry): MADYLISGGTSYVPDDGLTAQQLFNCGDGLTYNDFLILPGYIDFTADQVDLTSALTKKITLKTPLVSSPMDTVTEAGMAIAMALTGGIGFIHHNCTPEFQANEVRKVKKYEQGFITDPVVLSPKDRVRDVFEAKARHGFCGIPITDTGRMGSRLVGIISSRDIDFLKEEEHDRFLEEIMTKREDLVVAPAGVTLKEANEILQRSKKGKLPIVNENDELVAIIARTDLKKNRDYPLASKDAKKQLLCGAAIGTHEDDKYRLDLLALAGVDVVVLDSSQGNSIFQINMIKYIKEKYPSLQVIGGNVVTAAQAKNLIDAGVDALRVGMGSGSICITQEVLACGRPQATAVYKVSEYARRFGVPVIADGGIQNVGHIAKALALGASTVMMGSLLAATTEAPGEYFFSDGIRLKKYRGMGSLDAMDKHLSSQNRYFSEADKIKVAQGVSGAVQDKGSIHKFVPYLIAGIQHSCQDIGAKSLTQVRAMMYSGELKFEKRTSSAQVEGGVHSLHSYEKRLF

For `NC(=O)c1csc([C@@H]2O[C@H](COP(=O)(O)OP(=O)(O)CC[C@H]3O[C@@H](n4cnc5c(N)ncnc54)[C@H](O)[C@@H]3O)[C@@H](O)[C@H]2O)n1`, the hydrolysis relative to TAD [1] was 13%, the hydrolysis relative to TAD [2] was 37.6% and the IC50 [3] was 2800 nM.
`NC(=O)c1csc([C@@H]2O[C@H](CO)[C@@H](O)[C@H]2O)n1` [TIAZOFURIN] showed a Control [4] of 34%, a Control [5] of 0% and a Control [6] of 111%. It also gave a Control [7] of 74%, a Control [8] of 88% and a Control [9] of 51%. It also gave a Control [10] of 52%, a Control [11] of 8% and a Control [12] of 98%. It also gave a Control [13] of 41%, a Control [14] of 12% and a Control [15] of 36%.
Work on `NC(=O)c1csc([C@@H]2O[C@H](CCP(=O)(O)OP(=O)(O)OC[C@H]3O[C@@H](n4cnc5c(N)ncnc54)[C@H](O)[C@@H]3O)[C@@H](O)[C@H]2O)n1` yielded a Ki [16] of 1970 nM, a hydrolysis relative to TAD [1] of 10.4% and a hydrolysis relative to TAD [2] of 27.2%. The IC50 [3] was 100000 nM.
`NC(=O)c1csc([C@H]2O[C@@H](COP(=O)(O)OP(=O)(O)OC[C@H]3O[C@@H](n4cnc5c(N)ncnc54)[C@H](O)[C@@H]3O)[C@H](O)[C@@H]2O)n1` was tested, and the Ki [16] was 240 nM, the hydrolysis relative to TAD [1] was 100% and the hydrolysis relative to TAD [2] was 100%. It also gave an IC50 [3] of 2100 nM.
For `NC(=O)c1csc([C@@H]2O[C@H](COP(=O)(O)CP(=O)(O)OC[C@@H]3O[C@H](n4cnc5c(N)ncnc54)[C@@H](O)[C@H]3O)[C@@H](O)[C@H]2O)n1`, the Control [17] was 24%, the Control [18] was 34% and the Control [19] was 3%. For the same compound, the Control [20] was 39%, the Control [21] was 19% and the Control [22] was 5%. For the same compound, the Control [23] was 24%, the Control [24] was 14% and the Ki [16] was 230 nM. It also gave a hydrolysis relative to TAD [1] of 0%, a hydrolysis relative to TAD [2] of 0% and a Control [25] of 6%. For the same compound, the IC50 [3] was 45000 nM, the Control [26] was 3% and the Control [27] was 24%. The Control [28] was 8%.
